The record followed here is ChEMBL document CHEMBL1141874, “Synthesis and biological evaluation of novel bisheterocycle-containing compounds as potential anti-influenza virus agents” (Bioorg Med Chem Lett, 2005).

What is called CC50 is the concentration that lowers cell viability or growth by half. The IC50 is the concentration that inhibits the measured activity by half.

SMILES strings stand for the structures. ≈ marks a conversion by molar mass, not a printed value. Calls of active or inactive are those of the source. The calls are words filed in the database; no cut-off is given here. Bounds are passed on as bounds.

The test system of assay [1] is Influenza A virus. The experiment in a line: Cytotoxicity in MDCK cells infected with influenza A H3N2 virus. Type of assay: functional. The method in brief: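 Confluent MDCK monolayers were infected with influenza A H3N2 (A3 China/15/90) for 2 h at 37 °C, then the inoculum was removed and a range of compound concentrations added. Cultures were read when the virus control reached 4+ CPE. The value is the concentration causing microscopically detectable toxicity in the virus-infected cultures.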

Assay [2] has as its system Influenza B virus. Kind of assay: Inhibitory activity against influenza B virus. It counts as functional, organism-based.
The test system of assay [3] is Influenza A virus. Kind of assay: Antiviral activity against influenza A H3N2 virus in MDCK cells. Type of assay: functional, organism-based. In short, it runs like this:
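Confluent MDCK monolayers were infected with influenza A H3N2 (A3 China/15/90) for 2 h at 37 °C. The inoculum was removed and the cells were treated with a range of compound concentrations. CPE was scored once the virus control reached 4+. The concentration giving 50% reduction of virus-induced CPE was found by Reed–Muench interpolation.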

Where [4] appears, read: Influenza A virus, H3N2, MDCK, read-out: IC50.

Take `COC(=O)c1nc(-c2csc([C@@H](NC(=O)CC3=CCCC3)C(C)C)n2)oc1C`: in assay [1], the CC50 was determined as 333 µg/mL (≈ 826 µM). For the same molecule, the result in assay [2] was inactive.
Take `COC(=O)c1nc(-c2csc([C@@H](NC(=O)c3ccccc3OC)C(C)C)n2)oc1C`: in assay [3] (setting [4]), the IC50 came to 47.7 µg/mL (≈ 111 µM). For the same molecule, the CC50 in assay [1] was found to be 333 µg/mL (≈ 776 µM). Moreover, the result in assay [2] was inactive.
Consider `COC(=O)c1nc(-c2csc([C@@H](N)C(C)C)n2)oc1C`, for which the IC50 in assay [3] (setting [4]) amounted to 259 µg/mL (≈ 876 µM). In assay [1], this molecule registered a 50% cytotoxic concentration (CC50) of 577 µg/mL (≈ 1950 µM). The result in assay [2] was inactive.
Turning to `COC(=O)c1coc([C@H](C)NC(=O)c2nc(-c3csc([C@@H](NC(=O)C4CCCCC4)C(C)C)n3)oc2C)n1`, half-maximal cytotoxicity in assay [1] (CC50) was put at 144 µg/mL (≈ 266 µM). In addition, the outcome in assay [2] was inactive.
For the molecule `COC(=O)c1nc(-c2csc([C@@H](NC(=O)C3CCC3)C(C)C)n2)oc1C`, the CC50 in assay [1] worked out at 500 µg/mL (≈ 1320 µM). Also, the result in assay [2] was inactive.
In assay [1], `CCC(=O)N[C@H](c1nc(-c2nc(C(=O)N[C@@H](C)c3nc(C(=O)OC)co3)c(C)o2)cs1)C(C)C` gave a CC50 of 577 µg/mL (≈ 1180 µM). Moreover, the result in assay [2] was inactive.
For the molecule `COC(=O)c1coc([C@H](C)NC(=O)c2nc(-c3csc([C@@H](NC(=O)c4cccc(F)c4)C(C)C)n3)oc2C)n1`, the IC50 in assay [3] (setting [4]) turned out to be 77 µg/mL (≈ 139 µM). The same molecule had a CC50 in assay [1] of 577 µg/mL (≈ 1040 µM). Also, in assay [2], the result was inactive.
Consider `NC(=O)c1ncn([C@@H]2O[C@H](CO)[C@@H](O)[C@H]2O)n1` [RIBAVIRIN], for which, in assay [3] (setting [4]), the IC50 came out at 3.73 µg/mL (≈ 15.3 µM).
As for `COC(=O)c1nc(-c2csc([C@@H](NC(=O)C3CCCCC3)C(C)C)n2)oc1C`, in assay [3] (setting [4]), the IC50 stood at 43.6 µg/mL (≈ 107 µM). The molecule further came in with a CC50 in assay [1] of 144 µg/mL (≈ 356 µM). Also, the result in assay [2] was inactive.
On to `COC(=O)c1nc(-c2csc([C@@H](NC(=O)c3cccc(F)c3)C(C)C)n2)oc1C`, for which, in assay [3] (setting [4]), the IC50 was over 86.2 µg/mL. The CC50 in assay [1] was over 1000 µg/mL. Moreover, the outcome in assay [2] was inactive.
`C=CCCC(=O)N[C@H](c1nc(-c2nc(C(=O)OC)c(C)o2)cs1)C(C)C` returned a CC50 in assay [1] of 577 µg/mL (≈ 1530 µM). In addition, in assay [2], the outcome was inactive.
For `COc1ccccc1C(=O)N[C@H](c1nc(-c2nc(C(=O)O)c(C)o2)cs1)C(C)C`, the IC50 in assay [3] (setting [4]) stood at 29 µg/mL (≈ 69.8 µM). The midpoint of cytotoxicity in assay [1], the CC50, lay at 333 µg/mL (≈ 802 µM). In addition, the outcome in assay [2] was inactive.
For `COC(=O)c1coc([C@H](C)NC(=O)c2nc(-c3csc([C@@H](NC(=O)CC4=CCCCC4)C(C)C)n3)oc2C)n1`, the IC50 in assay [3] (setting [4]) worked out at 44.5 µg/mL (≈ 80 µM). It took 577 µg/mL (≈ 1040 µM) to reach half-maximal cytotoxicity in assay [1] (CC50). Besides, the outcome in assay [2] was inactive.
Take `COC(=O)c1nc(-c2csc([C@@H](NC(=O)CC=C(C)C)C(C)C)n2)oc1C`: the IC50 in assay [3] (setting [4]) is 192 µg/mL (≈ 492 µM). In assay [1], this molecule came in with a half-maximal cytotoxic concentration (CC50) of over 1000 µg/mL. Also, the result in assay [2] was inactive.
Molecule `COC(=O)c1nc(-c2csc([C@@H](NC(=O)C(C)(C)C)C(C)C)n2)oc1C` displayed a CC50 in assay [1] of 577 µg/mL (≈ 1520 µM). Besides, in assay [2], the result was inactive.
As for `C/C=C(\C)C(=O)N[C@H](c1nc(-c2nc(C(=O)OC)c(C)o2)cs1)C(C)C`, the IC50 in assay [3] (setting [4]) came out at 37 µg/mL (≈ 98.1 µM). This molecule also displayed a CC50 in assay [1] of 231 µg/mL (≈ 612 µM). Also, the result in assay [2] was inactive.
Turning to `COC(=O)c1coc([C@H](C)NC(=O)c2nc(-c3csc([C@@H](NC(=O)CC=C(C)C)C(C)C)n3)oc2C)n1`, in assay [1], the CC50 amounted to 577 µg/mL (≈ 1090 µM). Moreover, the result in assay [2] was inactive.
For the molecule `Cc1oc(-c2csc([C@@H](NC(=O)CC3=CCCC3)C(C)C)n2)nc1C(=O)O`, the IC50 in assay [3] (setting [4]) turned out to be 29 µg/mL (≈ 74.5 µM). The same molecule had a CC50 in assay [1] of 481 µg/mL (≈ 1230 µM). In addition, in assay [2], the result was inactive.
For the molecule `Cc1oc2nc1C(=O)N[C@@H](C)c1nc(co1)C(=O)N[C@@H](CC(C)C)C(=O)N1CCC[C@H]1C(=O)N[C@@H](C(C)C)c1nc-2cs1` [LEUCAMIDE A], the IC50 result in assay [3] (mdck) is on record as “Not Active”. In addition, in assay [1], the CC50 result is “inactive”.
As for `COC(=O)c1nc(-c2csc([C@@H](NC(=O)CC3=CCCCC3)C(C)C)n2)oc1C`, the CC50 in assay [1] amounted to 231 µg/mL (≈ 554 µM). In addition, in assay [2], the result was inactive.
On to `COC(=O)c1nc(-c2csc([C@@H](NC(=O)CCC=C(C)C)C(C)C)n2)oc1C`, for which the IC50 in assay [3] (setting [4]) came out at 37 µg/mL (≈ 91.3 µM). The molecule further showed a CC50 in assay [1] of 577 µg/mL (≈ 1420 µM). Further, the result in assay [2] was inactive.
`CCC(=O)N[C@H](c1nc(-c2nc(C(=O)OC)c(C)o2)cs1)C(C)C` had a CC50 in assay [1] of 577 µg/mL (≈ 1640 µM). For the same molecule, the result in assay [2] was inactive.
